{"source": "paper PMC5899023", "about": "(Nanomedicine : nanotechnology, biology, and medicine, 2018)", "key": {"[1]": {"assay": "14-day repeated dose study to identify the MTD", "settings": "for % weight loss at day 14 in Swiss Webster mice: in DMSO, i.p. daily, 14 days"}, "UACC 903 xenograft": {"test_system": "UACC 903 xenograft", "assay": "UACC 903 xenograft tumor growth in nude mice", "format": "in vivo", "settings": "for % in-vivo tumor inhibition at day 21 in Nude mice: in DMSO, i.p.", "procedure,_shortened": "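Female athymic nude mice aged 3–4 weeks received 1×10⁶ UACC 903 cells in 0.2 mL DMEM/10% FBS subcutaneously above both rib cages. At day 8 (vascularized tumors of 50–75 mm³), mice were randomized (3/group, 2 tumors/mouse) and dosed daily i.p. with free test compound in DMSO (5 or 10 mg/kg) or DMSO vehicle for 3–4 weeks. Tumor dimensions and body weight were taken on alternate days; % inhibition was scored at day 21. Run twice independently.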"}, "[2]": {"test_system": "FOM103 normal melanocytes", "assay": "MTS cell viability, FOM103", "format": "cell-based", "settings": "Melanocyte, 72 h, read-out: IC50 FOM103", "procedure,_shortened": "(§1)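 MTS viability assay. Cells were grown at 37°C in humidified 5% CO2: melanoma lines UACC 903 and 1205 Lu (BRAF V600E) or C8161.Cl9 and MelJuSo (BRAF wild type), or normal […]. 5×10³ cells/well were treated 48 h after seeding for 72 h with rising concentrations of free or nanoliposomal test compound (nanoliposomal: 10–100 μmol/L). IC50 came from 3 independent experiments; group values are averages across the lines.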"}, "[3]": {"test_system": "FF2441 normal human fibroblast cell line", "assay": "MTS cell viability, FF2441", "format": "cell-based", "settings": "FF2441, 72 h, read-out: IC50 FF2441", "procedure,_shortened": "as §1"}, "[4]": {"test_system": "UACC 903 melanoma cell line", "assay": "MTS cell viability, UACC 903", "format": "cell-based", "settings": "Homo sapiens, UACC-903, 72 h, read-out: IC50 UACC 903", "procedure,_shortened": "as §1"}, "[5]": {"test_system": "normal cells FOM103 and FF2441", "assay": "MTS cell viability, normal cells taken together", "format": "cell-based", "settings": "FF2441, read-out: average IC50 for killing normal FOM103 and FF2441", "procedure,_shortened": "as §1"}, "[6]": {"test_system": "1205 Lu melanoma cell line", "assay": "MTS cell viability, 1205 Lu", "format": "cell-based", "settings": "Homo sapiens, 72 h, read-out: IC50 1205 Lu", "procedure,_shortened": "as §1"}, "[7]": {"test_system": "four melanoma cell lines (UACC 903, 1205 Lu, C8161.Cl9, MelJuSo)", "assay": "MTS cell viability, melanoma cell lines taken together", "format": "cell-based", "procedure,_shortened": "as §1"}, "[8]": {"settings": "mouse, in vivo"}, "[9]": {"test_system": "C8161.Cl9 melanoma cell line", "assay": "MTS cell viability, C8161.Cl9", "format": "cell-based", "settings": "72 h, read-out: IC50 C8161.Cl9", "procedure,_shortened": "as §1"}, "Hemolytic activity": {"assay": "Hemolytic activity", "format": "cell-based", "settings": "human, human erythrocytes, 5% v/v suspension", "procedure,_shortened": "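Erythrocytes from fresh EDTA-anticoagulated human blood, separated at 1,500 rpm for 10 min at 4°C using PBS. A 5% v/v suspension in PBS was exposed to free or nanoliposomal test compound (10–40 μmol/L), ethanol or empty liposome (negative controls), or 1% Triton X-100, at 37°C for 60 min. After a 12,000 rpm spin, supernatant A540 was read. % hemolysis = sample A540 / Triton A540 × 100.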"}, "cPLA2 [10]": {"test_system": "cPLA2", "settings": "various in-vitro studies; ref [13], [37]; cited from earlier work"}, "cPLA2 [11]": {"biological_target": "T1, cPLA2 (Homo sapiens, UniProt P47712)", "T1 sequence (P47712 1-749)": "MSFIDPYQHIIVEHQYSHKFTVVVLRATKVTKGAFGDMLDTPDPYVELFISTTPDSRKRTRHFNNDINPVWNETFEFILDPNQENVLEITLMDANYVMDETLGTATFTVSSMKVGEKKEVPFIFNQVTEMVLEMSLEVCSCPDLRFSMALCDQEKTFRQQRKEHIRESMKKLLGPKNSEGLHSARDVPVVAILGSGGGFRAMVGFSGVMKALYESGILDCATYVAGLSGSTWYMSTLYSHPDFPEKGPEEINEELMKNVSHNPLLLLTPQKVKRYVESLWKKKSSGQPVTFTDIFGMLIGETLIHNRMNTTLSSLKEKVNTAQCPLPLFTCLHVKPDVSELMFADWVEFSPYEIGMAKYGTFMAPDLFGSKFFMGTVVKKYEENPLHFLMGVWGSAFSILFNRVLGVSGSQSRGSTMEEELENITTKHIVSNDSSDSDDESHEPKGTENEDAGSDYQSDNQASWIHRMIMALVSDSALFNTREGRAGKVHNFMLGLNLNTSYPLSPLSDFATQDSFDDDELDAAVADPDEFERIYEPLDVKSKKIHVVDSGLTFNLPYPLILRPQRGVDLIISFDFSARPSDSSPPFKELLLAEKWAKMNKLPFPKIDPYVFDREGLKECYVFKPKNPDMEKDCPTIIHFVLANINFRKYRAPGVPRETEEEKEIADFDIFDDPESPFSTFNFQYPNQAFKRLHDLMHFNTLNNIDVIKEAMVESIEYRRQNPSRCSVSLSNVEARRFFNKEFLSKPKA", "assay": "cPLA2 activity assay", "format": "biochemical", "procedure,_shortened": "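Colorimetric cPLA2 assay (commercial kit) on UACC 903 lysate made in Hepes pH 7.4 with 1 mM EDTA. sPLA2 was removed by 30 kDa cutoff filtration and iPLA2 was blocked with bromoenol lactone. Lysate was treated with free or nanoliposomal test compound (0.5–10 μmol/L); DMSO or empty nanoliposome defined 100% activity. Arachidonoyl thio-PC substrate ran for 1 h, then DTNB was added and absorbance read at 414 nm.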"}}, "note": "“And” between values parts separate entries of the source, which are not always exact repeats. Equal entries are not always repeated. Where two headings read alike, the source gives them in different places.", "data": [{"compound": "CCCCC/C=C\\C/C=C\\C/C=C\\C/C=C\\CCCC(=O)C(F)(F)F", "note": "[ATK, Arachidonyl trifluoromethyl ketone]", "values": [{"measurement": "% weight loss at day 14 in Swiss Webster mice", "setting": "[1]; 5 mg/kg body weight", "value": "No weight loss"}, {"measurement": "% weight loss at day 14 in Swiss Webster mice", "setting": "[1]; 10 mg/kg body weight", "value": "3.1 ± 3.52", "unit": "%"}, {"measurement": "% weight loss at day 14 in Swiss Webster mice", "setting": "[1]; 15 mg/kg body weight", "value": "14.5% and 14.5 ± 0.95%"}, {"measurement": "% weight loss at day 14 in Swiss Webster mice", "setting": "[1]; 20 mg/kg body weight", "value": "Death in 10 days"}, {"measurement": "% weight loss at day 14 in Swiss Webster mice", "setting": "[1]; 30 mg/kg body weight", "value": "Death in 8 days"}, {"measurement": "MTD at 14 days", "setting": "[1]; Swiss Webster, mouse, in vivo, ip", "value": 10, "unit": "mg/kg"}, {"measurement": "% in-vivo tumor inhibition at day 21 in Nude mice", "setting": "UACC 903 xenograft; 5 mg/kg body weight", "value": "12.9 ± 6.30", "unit": "%"}, {"measurement": "% in-vivo tumor inhibition at day 21 in Nude mice", "setting": "UACC 903 xenograft; 10 mg/kg body weight", "value": "32.5 ± 5.73", "unit": "%"}, {"measurement": "changes in body weight of tumor-bearing mice", "setting": "UACC 903 xenograft; 5 and 10 mg/kg i.p. daily in DMSO", "value": "did not show any significant changes in body weight"}, {"measurement": "reduction in tumor volume", "setting": "UACC 903 xenograft; free ATK in DMSO, 5 and 10 mg/kg (MTD) i.p. daily, 3-4 weeks", "value": "approximately 30%"}, {"measurement": "IC50", "setting": "[2]", "value": "57.9 ± 10.4", "unit": "µM"}, {"measurement": "IC50", "setting": "[3]", "value": "63.3 ± 10.3", "unit": "µM"}, {"measurement": "IC50", "setting": "[4]", "value": "26.3 ± 2.1", "unit": "µM"}, {"measurement": "IC50", "setting": "[5]", "value": 60, "unit": "µM"}, {"measurement": "IC50", "setting": "[6]", "value": "26.1 ± 4.4", "unit": "µM"}, {"measurement": "fold more effective at killing melanoma cells than normal cells", "setting": "[7]; average melanoma versus average normal cells", "value": 3, "unit": "fold"}, {"measurement": "IC50", "setting": "[7]; read-out: average IC50 for melanoma cells", "value": 22, "unit": "µM"}, {"measurement": "% weight loss at day 14 in Swiss Webster mice", "setting": "[8]", "value": "Animal mortality occurred"}, {"measurement": "IC50", "setting": "[9]", "value": "18.6 ± 3.1", "unit": "µM"}, {"measurement": "hemolysis at 60 min", "setting": "Hemolytic activity", "value": "2 to 3", "unit": "%"}, {"measurement": "hemolysis at 60 min, 40 μmol/L", "setting": "Hemolytic activity", "value": 2.9, "unit": "%"}, {"measurement": "potency in inhibiting cPLA2 over sPLA2 and iPLA2", "setting": "cPLA2 [10]", "value": 500, "unit": "fold"}, {"measurement": "IC50", "setting": "cPLA2 [11]", "value": 1.85, "unit": "µM"}]}]}
